Measured values published in ChEMBL document CHEMBL3352221, “Acyclic tethers mimicking subunits of polysaccharide ligands: selectin antagonists” (ACS Med Chem Lett, 2014).
The source made the active and inactive calls. No cut-off for these calls is given here.

Columns and labels:
[1] = tested on: Mus musculus; assay: Inhibition of TNFalpha-induced decrease in leukocyte rolling flux in mouse cremaster at 100 mg/kg, iv; assay type: functional, organism-based; design: dose 100 mg/kg
How it was run: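 Intravital microscopy of mouse cremaster. Mice receive rmTNFα in 150 μL saline. Compound in saline, or saline alone, is given intrajugularly at 100 mg/kg. Leukocyte rolling is read before and 10 min after injection. Means of 5 readings per venule, 10 venules per mouse, 5–6 mice per condition (±SEM).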

[2] = target: T1, P-selectin (Homo sapiens, UniProt P16109); assay: Antagonist activity at P-selectin (unknown origin) by surface plasmon resonance-based dynamic assay
T1 sequence (P16109 whole entry): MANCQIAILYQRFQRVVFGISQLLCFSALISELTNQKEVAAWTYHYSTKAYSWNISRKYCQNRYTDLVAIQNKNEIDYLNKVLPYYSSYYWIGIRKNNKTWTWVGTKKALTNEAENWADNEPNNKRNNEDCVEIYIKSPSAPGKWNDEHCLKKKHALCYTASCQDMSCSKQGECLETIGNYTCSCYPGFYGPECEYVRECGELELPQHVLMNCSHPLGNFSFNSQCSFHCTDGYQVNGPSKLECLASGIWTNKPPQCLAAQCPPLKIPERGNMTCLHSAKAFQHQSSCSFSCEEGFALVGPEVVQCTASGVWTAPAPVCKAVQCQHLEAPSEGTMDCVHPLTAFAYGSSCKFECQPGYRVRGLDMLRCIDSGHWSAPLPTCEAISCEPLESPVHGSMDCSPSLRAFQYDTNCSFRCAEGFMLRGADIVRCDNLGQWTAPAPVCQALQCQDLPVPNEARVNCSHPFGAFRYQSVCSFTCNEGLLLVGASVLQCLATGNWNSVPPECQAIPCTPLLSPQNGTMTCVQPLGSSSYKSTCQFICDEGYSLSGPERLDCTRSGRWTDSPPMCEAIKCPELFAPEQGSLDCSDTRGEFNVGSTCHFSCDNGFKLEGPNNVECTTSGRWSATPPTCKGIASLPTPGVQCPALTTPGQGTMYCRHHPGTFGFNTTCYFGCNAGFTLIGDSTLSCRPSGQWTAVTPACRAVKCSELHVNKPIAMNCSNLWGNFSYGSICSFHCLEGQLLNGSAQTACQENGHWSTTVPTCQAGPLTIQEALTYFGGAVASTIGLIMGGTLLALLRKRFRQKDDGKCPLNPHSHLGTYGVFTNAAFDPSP

[3] = target: T2, E-selectin (Homo sapiens, UniProt P16581); assay: Antagonist activity at E-selectin (unknown origin) assessed as adhesion to [3H]thymidine-labelled human HL60 cells by static assay; assay type: cell-based, HL-60
T2 sequence (P16581 whole entry): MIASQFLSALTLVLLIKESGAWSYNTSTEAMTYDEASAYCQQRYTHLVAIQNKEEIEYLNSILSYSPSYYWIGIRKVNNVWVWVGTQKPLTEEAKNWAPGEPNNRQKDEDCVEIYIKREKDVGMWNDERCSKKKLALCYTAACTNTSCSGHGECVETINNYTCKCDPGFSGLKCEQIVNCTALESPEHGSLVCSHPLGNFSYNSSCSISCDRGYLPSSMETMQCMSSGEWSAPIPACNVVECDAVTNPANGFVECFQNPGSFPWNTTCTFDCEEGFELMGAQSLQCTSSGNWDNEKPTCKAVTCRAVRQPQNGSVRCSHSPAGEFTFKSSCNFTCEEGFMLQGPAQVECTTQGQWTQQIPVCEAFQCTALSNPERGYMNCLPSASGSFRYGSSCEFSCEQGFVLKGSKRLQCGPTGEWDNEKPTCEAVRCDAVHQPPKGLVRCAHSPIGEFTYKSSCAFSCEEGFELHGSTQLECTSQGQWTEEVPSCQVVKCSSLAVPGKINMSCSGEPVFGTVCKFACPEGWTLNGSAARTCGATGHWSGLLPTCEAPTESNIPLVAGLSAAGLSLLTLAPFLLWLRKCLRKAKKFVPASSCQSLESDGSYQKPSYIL
How it was run: (§1)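 HL-60 cells labelled with [3H]thymidine in the culture medium. Wells precoated with goat anti-human IgG, then E- or P-selectin IgG (per line) captured. Labelled cells incubated on the immobilized selectin with test compound over a dose range. Non-adherent cells washed off, bound radioactivity counted, and IC50 derived from the dose-dependent loss of adherent cells.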

[4] = target: T1, P-selectin; assay: Antagonist activity at P-selectin (unknown origin) assessed as adhesion to [3H]thymidine-labelled human HL60 cells by static assay; assay type: cell-based, HL-60; how it was run: as §1

Row | SMILES | inhibition [1] | IC50 [2] [µM] | IC50 [3] [µM] | IC50 [4] [µM]
1 | CC(=O)N[C@H]1[C@H]([C@H](O)[C@H](O)CO)O[C@@](O[C@H]2[C@@H](O)[C@@H](CO)O[C@@H](O[C@@H]([C@H](O[C@@H]3O[C@@H](C)[C@@H](O)[C@@H](O)[C@@H]3O)[C@H](C=O)NC(C)=O)[C@H](O)CO)[C@@H]2O)(C(=O)O)C[C@@H]1O | Active | – | – | –
2 | CC(C)OC(=O)[C@H](O[C@H]1O[C@@H](CO)[C@H](OC(=O)c2ccccc2)[C@@H](O[C@@H](Cc2ccccc2)C(=O)O)[C@H]1OC(=O)c1ccccc1)[C@@H](O[C@H]1O[C@@H](C)[C@@H](O)[C@@H](O)[C@@H]1O)C(=O)OCCc1cn(CCCCCOC(=O)[C@H](O[C@@H]2O[C@@H](C)[C@@H](O)[C@@H](O)[C@H]2O)[C@@H](O[C@@H]2O[C@H](CO)[C@H](OC(=O)c3ccccc3)[C@H](O[C@H](Cc3ccccc3)C(=O)O)[C@H]2OC(=O)c2ccccc2)C(=O)OC(C)C)nn1 | – | 8 | – | –
3 | COC(=O)[C@H](O[C@@H]1O[C@@H](C)[C@@H](O)[C@@H](O)[C@@H]1O)[C@@H](O[C@@H]1O[C@H](CO)[C@H](O)[C@H](O[C@H](Cc2ccccc2)C(=O)O)[C@H]1O)C(=O)OC | – | – | 5460 | 4840
4 | COC(=O)[C@H](O[C@@H]1O[C@@H](C)[C@@H](O)[C@@H](O)[C@@H]1O)[C@@H](O[C@@H]1O[C@H](CO)[C@H](OC(=O)c2ccccc2)[C@H](O[C@H](Cc2ccccc2)C(=O)O)[C@H]1OC(=O)c1ccccc1)C(=O)OC | – | 18 | 140 | 110
5 | CC(C)OC(=O)[C@H](O[C@@H]1O[C@@H](C)[C@@H](O)[C@@H](O)[C@@H]1O)[C@@H](O[C@@H]1O[C@H](CO)[C@H](OC(=O)c2ccccc2)[C@H](O[C@H](Cc2ccccc2)C(=O)O)[C@H]1OC(=O)c1ccccc1)C(=O)OC(C)C | – | 8 | 76 | 67
6 | COC(=O)[C@H](O[C@@H]1O[C@@H](C)[C@@H](O)[C@@H](O)[C@@H]1O)[C@@H](O[C@@H]1O[C@H](CO)[C@H](O)[C@H](O[C@H](Cc2ccccc2)C(=O)O)[C@H]1OC(=O)c1ccccc1)C(=O)OC | – | 520 | 2080 | 1900
7 | CC(C)OC(=O)[C@H](O[C@@H]1O[C@@H](C)[C@@H](O)[C@@H](O)[C@@H]1O)[C@@H](O[C@@H]1O[C@H](CO)[C@H](O)[C@H](O[C@H](Cc2ccccc2)C(=O)O)[C@H]1OC(=O)c1ccccc1)C(=O)OC(C)C | – | 34 | 220 | 190
8 | COC(=O)[C@H](O[C@@H]1O[C@@H](C)[C@@H](O)[C@@H](O)[C@@H]1O)[C@@H](O[C@@H]1O[C@H](CO)[C@H](OC(=O)c2ccccc2)[C@H](O[C@H](Cc2ccccc2)C(=O)O)[C@H]1OC(=O)c1ccccc1)C(=O)OC(C)C | – | 21 | – | –
9 | CC(C)OC(=O)[C@H](O[C@@H]1O[C@@H](C)[C@@H](O)[C@@H](O)[C@@H]1O)[C@@H](O[C@@H]1O[C@H](CO)[C@H](OC(=O)c2ccccc2)[C@H](O[C@H](Cc2ccccc2)C(=O)O)[C@H]1O)C(=O)OC(C)C | – | 19 | – | –
10 | COC(=O)[C@H](O[C@@H]1O[C@H](CO)[C@H](OC(=O)c2ccccc2)[C@H](O[C@H](Cc2ccccc2)C(=O)O)[C@H]1OC(=O)c1ccccc1)[C@@H](O[C@@H]1O[C@@H](C)[C@@H](O)[C@@H](O)[C@@H]1O)C(=O)OC(C)C | – | 16 | – | –
